This is an account of results in ChEMBL document CHEMBL4028918, “7-Phenoxy-Substituted 3,4-Dihydro-2H-1,2,4-benzothiadiazine 1,1-Dioxides as Positive Allosteric Modulators of α-Amino-3-hydroxy-5-methyl-4-isoxazolepropionic Acid (AMPA) Receptors with Nanomolar Potency” (J Med Chem, 2018).

Structures are written as SMILES. Active and inactive are the calls of the source. The calls are words filed in the database; no cut-off is given here.

One assay concerns the target Glutamate receptor 2 (Homo sapiens, UniProt P42262). As to the kind of experiment: Positive allosteric modulation of GluA2 (Q) flop isoform (unknown origin) expressed in HEK293 cells assessed as potentiation of glutamate-evoked calcium flux by fluo-4/AM dye-based fluorescence assay. Format: cell-based.
For assay [1], the species on record is Rattus norvegicus. In words: Induction of dimerization of rat N-terminal His-tagged GluA2-LBD-N775S mutant expressed in Escherichia coli Origami B (DE3) assessed as intrinsic binding constant by small-angle X-ray scattering method. The method, boiled down:
(§1)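 1 μL modulator in DMSO was added to 29 μL protein. Samples were held at 4 °C and read on the CHESS G1 beamline, three replicates averaged, with buffer subtraction.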

The species named for assay [2] is Rattus norvegicus. In words: Induction of dimerization of rat N-terminal His-tagged/15N-labeled GluA2-LBD-N775S mutant expressed in Escherichia coli Origami B (DE3) at 90 uM by NMR spectroscopy.
For assay [3], the species on record is Rattus norvegicus. In words: Induction of dimerization of rat N-terminal His-tagged GluA2-LBD-N775S mutant expressed in Escherichia coli Origami B (DE3) assessed as dimerization constant by small-angle X-ray scattering method. The method, boiled down:
as §1

Sequence of Glutamate receptor 2 (P42262 whole entry, the tested form may be a part, canonical isoform): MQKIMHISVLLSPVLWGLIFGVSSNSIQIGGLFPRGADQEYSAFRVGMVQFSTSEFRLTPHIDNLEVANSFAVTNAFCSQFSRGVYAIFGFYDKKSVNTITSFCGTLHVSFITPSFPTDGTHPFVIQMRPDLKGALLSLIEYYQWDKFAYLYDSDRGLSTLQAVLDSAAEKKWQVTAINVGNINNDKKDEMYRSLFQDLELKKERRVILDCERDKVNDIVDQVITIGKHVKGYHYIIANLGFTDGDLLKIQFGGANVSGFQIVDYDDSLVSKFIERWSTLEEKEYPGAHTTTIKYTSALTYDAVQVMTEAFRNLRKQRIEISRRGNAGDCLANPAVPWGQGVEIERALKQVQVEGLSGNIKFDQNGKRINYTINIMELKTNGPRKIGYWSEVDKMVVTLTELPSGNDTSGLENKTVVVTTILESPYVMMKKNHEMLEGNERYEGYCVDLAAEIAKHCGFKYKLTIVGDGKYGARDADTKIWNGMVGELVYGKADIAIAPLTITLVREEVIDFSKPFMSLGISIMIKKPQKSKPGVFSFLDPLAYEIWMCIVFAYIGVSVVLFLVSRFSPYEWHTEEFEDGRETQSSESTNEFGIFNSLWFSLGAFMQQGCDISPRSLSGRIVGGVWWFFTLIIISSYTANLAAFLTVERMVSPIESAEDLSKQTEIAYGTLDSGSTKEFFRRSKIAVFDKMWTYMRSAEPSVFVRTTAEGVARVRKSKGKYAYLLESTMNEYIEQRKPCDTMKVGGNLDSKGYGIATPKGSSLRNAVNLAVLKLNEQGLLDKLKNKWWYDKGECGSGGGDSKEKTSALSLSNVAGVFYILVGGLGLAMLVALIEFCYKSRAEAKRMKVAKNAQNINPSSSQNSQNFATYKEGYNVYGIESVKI

As to `CC1N(C)c2ccc(Cl)cc2S(=O)(=O)N1C` (stereo not drawn), the EC50 on Glutamate receptor 2 (read-out: EC50) was determined as 18.7 µM. For `O=S1(=O)NCN(C2CC2)c2ccc(F)cc21`, in the assay filed under Rattus norvegicus [1], the K is 9 ×10⁻⁷ M. In addition, the EC50 at Glutamate receptor 2 (read-out: EC50) worked out at 0.81 µM.

With `COc1ccc(Oc2ccc3c(c2)S(=O)(=O)NCN3C2CC2)cc1`, the EC50 on Glutamate receptor 2 (read-out: EC50) was determined as 1.82 µM. Regarding `N#Cc1cccc(Oc2ccc3c(c2)S(=O)(=O)NCN3C2CC2)c1`, the EC50 on Glutamate receptor 2 (read-out: EC50) was 0.45 µM.

With `COc1cccc(Oc2ccc3c(c2)S(=O)(=O)NCN3C)c1`, the EC50 at Glutamate receptor 2 (read-out: EC50) came out at 0.37 µM. Same read-out and setting: as for `COc1ccccc1Oc1ccc2c(c1)S(=O)(=O)NCN2C1CC1`, the figure is 15.6 µM. Turning to `Cc1ccccc1Oc1ccc2c(c1)S(=O)(=O)NCN2C`, on Glutamate receptor 2 (read-out: pEC50 (converted)), the EC50 is over 10 µM. In the case of `CN1CNS(=O)(=O)c2cc(Oc3ccccc3)ccc21`, the EC50 on Glutamate receptor 2 (read-out: EC50) was determined as 7.62 µM. The same measure, in the same setting: as for `COc1ccc(Oc2ccc3c(c2)S(=O)(=O)NCN3C)cc1`, the figure is 5.9 µM; as for `COc1ccccc1Oc1ccc2c(c1)S(=O)(=O)NCN2C`, over 10 µM. On the same count and under the same terms, as for `Cc1cccc(Oc2ccc3c(c2)S(=O)(=O)NCN3C2CC2)c1`, the figure is 0.05 µM. On the same count and under the same terms, then `O=S1(=O)NCN(C2CC2)c2ccc(Oc3ccccc3)cc21`, with 0.71 µM.

Consider `COc1cccc(Oc2ccc3c(c2)S(=O)(=O)NCN3C2CC2)c1`, for which the result in the assay filed under Rattus norvegicus [2] was Active. Moreover, the figures for the K in the assay filed under Rattus norvegicus [1] and in the assay listed under Rattus norvegicus [3] were 5 ×10⁻¹¹ M and 32 mM, respectively. Besides, on Glutamate receptor 2 (read-out: EC50), the EC50 amounted to 0.002 µM.

In the case of `Cc1ccccc1Oc1ccc2c(c1)S(=O)(=O)NCN2C1CC1`, on Glutamate receptor 2 (read-out: EC50), the EC50 was 15.6 µM.

For `Cc1ccc(Oc2ccc3c(c2)S(=O)(=O)NCN3C2CC2)cc1`, at Glutamate receptor 2 (read-out: EC50), the EC50 is 3.19 µM. As for `O=S1(=O)NCN(CCF)c2ccc(Cl)cc21`, the K in the assay filed under Rattus norvegicus [1] came to 2 ×10⁻⁶ M. Further, at Glutamate receptor 2 (read-out: EC50), the EC50 is 20.4 µM. As for `Cc1ccc(Oc2ccc3c(c2)S(=O)(=O)NCN3C)cc1`, the EC50 at Glutamate receptor 2 (read-out: EC50) turned out to be 0.95 µM. Same read-out and setting: then `Cc1cccc(Oc2ccc3c(c2)S(=O)(=O)NCN3C)c1`, with 0.39 µM.
